Assay results from different studies.
Each line is one published result; the experiments were not run side by side.
RET: Proto-oncogene tyrosine-protein kinase receptor Ret (RET, Homo sapiens, UniProt P07949)
RET V804L: Proto-oncogene tyrosine-protein kinase receptor Ret (RET, Homo sapiens, UniProt P07949, V804L)
RET M918T: Proto-oncogene tyrosine-protein kinase receptor Ret (RET, Homo sapiens, UniProt P07949, M918T)

C#Cc1n[nH]c2c(-c3cn([C@@H](C)c4ccccc4)c(=O)[nH]c3=O)cc(F)cc12 — inhibition (Proto-oncogene tyrosine-protein kinase receptor Ret (RET, Homo sapiens, UniProt P07949, V804M); enzyme activity; inhibitor; 0.1 µM): 2.3%
COc1ncccc1-c1cnn2ccc(N3CCN(C(=O)OC(C)C)CC3)nc12 — remaining binding (RET; binding; competition with immobilised ligand; 1 µM): 100%
O=C(Cn1cc(C=C2C(=O)NC(=O)NC2=O)c2ccccc21)Nc1ccccc1 — remaining activity (RET; enzyme activity; inhibitor; radiometric; 0.1 µM): 131%
Nc1ncc(-c2nc(N3CCOCC3)nc(N3CCOCC3)n2)c(C(F)F)n1 — remaining binding (RET V804L; binding; competition with immobilised ligand; 10 µM): 88%
Cc1nn(C)cc1-c1nc2c(N3CCN(Cc4ccc(Cl)cc4)CC3)c(Cl)cnc2[nH]1 — remaining binding (RET V804L; binding; competition with immobilised ligand; 1 µM): 2.1%
O=C1NC(=O)N(c2ccccc2)C(=O)C1=CNc1ccc2[nH]c(=O)[nH]c2c1 — remaining activity (RET; enzyme activity; inhibitor; radiometric; 0.1 µM): 107%
Cn1cncc1[C@](O)(COc1ccc(C#N)cc1-c1ccc(OC(F)(F)F)cc1)c1ccc(C#N)cc1 — remaining binding (RET M918T; cell-free assay; competition with immobilised ligand; 1 µM): 95%
C#Cc1n[nH]c2c(-c3cn(C(C)c4ccccn4)c(=O)[nH]c3=O)cc(F)cc12 (stereo not drawn) — inhibition (RET; enzyme activity; inhibitor; 1 µM): 8.7%
N#CC1(c2ccccn2)CCN(Cc2cc(C(=O)O)c(=O)n3ccccc23)CC1 — remaining binding (RET M918T; cell-free assay; competition with immobilised ligand; 1 µM): 100%
Cn1cc(-c2cc(F)cc(N3CCn4c(cc5c4CCCC5)C3=O)c2CO)cc(Nc2ccc(N3CCN(C4COC4)CC3)cn2)c1=O — inhibition (RET; enzyme activity; inhibitor; 0.1 µM): 11%
O=C(NCc1ncc(C(F)(F)F)cc1Cl)c1ccc2c(c1)C1(CCS(=O)(=O)CC1)[C@H](C1CC1)N2S(=O)(=O)c1ccc(F)cc1 — remaining binding (RET M918T; cell-free assay; competition with immobilised ligand; 1 µM): 96%
O=c1[nH]c2ccccc2n1C1CCN(Cc2ccc(-c3[nH]c4cc5ncnc5cc4nc3-c3ccccc3)cc2)CC1 — remaining signal (RET; cell-free assay; 0.5 µM): 96.7%
